Reference: ChEMBL document CHEMBL3286209, “Synthesis and biological activities of novel pleuromutilin derivatives with a substituted thiadiazole moiety as potent drug-resistant bacteria inhibitors” (J Med Chem, 2014)
≈ marks a conversion by molar mass, not a printed value.

Key:
Format in all cases: functional
Staphylococcus aureus [1] = assay: Antibacterial activity against methicillin-resistant Staphylococcus aureus after 48 hrs by agar dilution method
In short: (§1)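 Agar dilution per NCCLS using clinical isolates. Compound DMSO/water solutions are 2-fold serially diluted in water, then mixed 1:10 into hot Mueller–Hinton agar. Inocula come from blood slants, adjusted to about 10⁵−10⁶ cfu/mL in 0.90% saline, and spotted at 10 μL. Plates incubated at 36.5 °C for 48 h. MIC is the lowest concentration giving complete growth inhibition. Run in triplicate at pH 7.40.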

[2] = system: Staphylococcus epidermidis; assay: Antibacterial activity against methicillin-resistant Staphylococcus epidermidis after 48 hrs by agar dilution method; in short: as §1
Streptococcus agalactiae [3] = assay: Antibacterial activity against Streptococcus agalactiae after 48 hrs by agar dilution method
In short: (§2)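 Agar dilution per NCCLS on Mueller–Hinton agar; compound in DMSO/water, 2-fold serial dilutions in distilled water, 2 mL dilution mixed into 18 mL hot agar. Clinical isolates from blood slants, adjusted to about 10⁵−10⁶ cfu/mL in 0.90% saline; 10 μL spotted. Incubated 36.5 °C for 48 h; MIC = lowest concentration giving complete growth inhibition. Triplicate runs.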

Escherichia coli [4] = assay: Antibacterial activity against Escherichia coli after 48 hrs by agar dilution method; in short: as §2
Staphylococcus aureus [5] = assay: Antibacterial activity against methicillin-resistant Staphylococcus aureus at 320 ug/ml after 24 hrs by Oxford cup assay; details: read-out: IZ
In short: (§3)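 Oxford cup diffusion using clinical isolates. Inocula are made in 0.9% saline to a McFarland standard and spread on nutrient agar. […] Inhibition zone diameter is measured after 24 h at 37 °C. Run in triplicate.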

Staphylococcus aureus [6] = assay: Antibacterial activity against methicillin-resistant Staphylococcus aureus at 160 ug/ml after 24 hrs by Oxford cup assay; details: read-out: IZ; in short: as §3
[7] = system: Staphylococcus epidermidis; assay: Antibacterial activity against methicillin-resistant Staphylococcus epidermidis at 320 ug/ml after 24 hrs by Oxford cup assay; details: read-out: IZ; in short: as §3
[8] = system: Staphylococcus epidermidis; assay: Antibacterial activity against methicillin-resistant Staphylococcus epidermidis at 160 ug/ml after 24 hrs by Oxford cup assay; details: read-out: IZ; in short: as §3
Escherichia coli [9] = assay: Antibacterial activity against Escherichia coli at 320 ug/ml after 24 hrs by Oxford cup assay; details: read-out: IZ
In short: (§4)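 Oxford cup diffusion: saline inoculum set by McFarland standard, spread on nutrient agar plates. […] Inhibition zone measured after 24 h at 37 °C; triplicate.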

Escherichia coli [10] = assay: Antibacterial activity against Escherichia coli at 160 ug/ml after 24 hrs by Oxford cup assay; details: read-out: IZ; in short: as §4
Streptococcus agalactiae [11] = assay: Antibacterial activity against Streptococcus agalactiae at 320 ug/ml after 24 hrs by Oxford cup assay; details: read-out: IZ; in short: as §4
Streptococcus agalactiae [12] = assay: Antibacterial activity against Streptococcus agalactiae at 160 ug/ml after 24 hrs by Oxford cup assay; details: read-out: IZ; in short: as §4

Row | Compound | MIC (Staphylococcus aureus [1]) [µg/mL] | MIC [2] [µg/mL] | MIC (Streptococcus agalactiae [3]) [µg/mL] | MIC (Escherichia coli [4]) [µg/mL] | zone of inhibition at 320 µg/mL (Staphylococcus aureus [5]) [mm] | zone of inhibition at 160 µg/mL (Staphylococcus aureus [6]) [mm] | zone of inhibition at 320 µg/mL [7] [mm] | zone of inhibition at 160 µg/mL [8] [mm] | zone of inhibition at 320 µg/mL (Escherichia coli [9]) [mm] | zone of inhibition at 160 µg/mL (Escherichia coli [10]) [mm] | zone of inhibition at 320 µg/mL (Streptococcus agalactiae [11]) [mm] | zone of inhibition at 160 µg/mL (Streptococcus agalactiae [12]) [mm]
1 | C=C[C@]1(C)C[C@@H](OC(=O)CSc2nnc(NC(=O)c3ccccc3Cl)s2)[C@]2(C)[C@H](C)CC[C@]3(CCC(=O)[C@H]32)[C@@H](C)[C@@H]1O | 2 (≈ 3.16 µM) | 8 (≈ 12.7 µM) | 2 (≈ 3.16 µM) | ≥ 64 | 15 | 12.2 | 12.6 | 11.9 | 10.3 | 0 | 15.5 | 12.7
2 | C=C[C@]1(C)C[C@@H](OC(=O)CSc2nnc(NC(=O)c3cccc(Cl)c3)s2)[C@]2(C)[C@H](C)CC[C@]3(CCC(=O)[C@H]32)[C@@H](C)[C@@H]1O | 2 (≈ 3.16 µM) | 2 (≈ 3.16 µM) | 2 (≈ 3.16 µM) | 32 (≈ 50.6 µM) | 14.7 | 13.4 | 15 | 12.9 | 12.6 | 11.7 | 13.5 | 12.7
3 | C=C[C@]1(C)C[C@@H](OC(=O)CSc2nnc(NC(=O)c3ccc(Cl)cc3)s2)[C@]2(C)[C@H](C)CC[C@]3(CCC(=O)[C@H]32)[C@@H](C)[C@@H]1O | 4 (≈ 6.33 µM) | 4 (≈ 6.33 µM) | 4 (≈ 6.33 µM) | ≥ 64 | 13.7 | 11.9 | 14.1 | 11.3 | 10 | 0 | 13.4 | 11.4
4 | C=C[C@]1(C)C[C@@H](OC(=O)CSc2nnc(NC(=O)c3ccccc3OC)s2)[C@]2(C)[C@H](C)CC[C@]3(CCC(=O)[C@H]32)[C@@H](C)[C@@H]1O | 1 (≈ 1.59 µM) | 2 (≈ 3.19 µM) | 4 (≈ 6.37 µM) | 16 (≈ 25.5 µM) | 14.8 | 12.2 | 14.2 | 11.9 | 11.5 | 9.96 | 13.4 | 11.3
5 | C=C[C@]1(C)C[C@@H](OC(=O)CSc2nnc(NC(=O)c3cccc(OC)c3)s2)[C@]2(C)[C@H](C)CC[C@]3(CCC(=O)[C@H]32)[C@@H](C)[C@@H]1O | 8 (≈ 12.7 µM) | 4 (≈ 6.37 µM) | 8 (≈ 12.7 µM) | ≥ 64 | 13.1 | 11.4 | 13.8 | 12.3 | 10.9 | 9.02 | 12.8 | 11.7
6 | C=C[C@]1(C)C[C@@H](OC(=O)CSc2nnc(NC(=O)c3ccc(OC)cc3)s2)[C@]2(C)[C@H](C)CC[C@]3(CCC(=O)[C@H]32)[C@@H](C)[C@@H]1O | 2 (≈ 3.19 µM) | 2 (≈ 3.19 µM) | 2 (≈ 3.19 µM) | 32 (≈ 51 µM) | 15.5 | 12.2 | 14.4 | 9.52 | 11.2 | 10.7 | 14.3 | 11.5
7 | C=C[C@]1(C)C[C@@H](OC(=O)CSc2nnc(NC(=O)c3ccccc3N)s2)[C@]2(C)[C@H](C)CC[C@]3(CCC(=O)[C@H]32)[C@@H](C)[C@@H]1O | 4 (≈ 6.53 µM) | 2 (≈ 3.26 µM) | 4 (≈ 6.53 µM) | 16 (≈ 26.1 µM) | 15.5 | 12.9 | 15.2 | 12.2 | 11.3 | 10.1 | 13.8 | 12.4
8 | C=C[C@]1(C)C[C@@H](OC(=O)CSc2nnc(NC(=O)c3cccc(N)c3)s2)[C@]2(C)[C@H](C)CC[C@]3(CCC(=O)[C@H]32)[C@@H](C)[C@@H]1O | 0.25 (≈ 0.408 µM) | 0.5 (≈ 0.816 µM) | 0.25 (≈ 0.408 µM) | 16 (≈ 26.1 µM) | 19.2 | 17.5 | 17.8 | 16.1 | 13.7 | 12.7 | 18.4 | 17.4
9 | C=C[C@]1(C)C[C@@H](OC(=O)CSc2nnc(NC(=O)c3ccc(N)cc3)s2)[C@]2(C)[C@H](C)CC[C@]3(CCC(=O)[C@H]32)[C@@H](C)[C@@H]1O | 2 (≈ 3.26 µM) | 1 (≈ 1.63 µM) | 2 (≈ 3.26 µM) | 16 (≈ 26.1 µM) | 13.2 | 11.4 | 14.8 | 12.1 | 12.2 | 10.7 | 14 | 12.3
10 | C=C[C@]1(C)C[C@@H](OC(=O)CSc2nnc(NC(=O)CN(C)C)s2)[C@]2(C)[C@H](C)CC[C@]3(CCC(=O)[C@H]32)[C@@H](C)[C@@H]1O | 1 (≈ 1.73 µM) | 2 (≈ 3.46 µM) | 2 (≈ 3.46 µM) | 32 (≈ 55.3 µM) | 17.6 | 15.4 | 16 | 14.3 | 12 | 10.1 | 14.5 | 11.5
11 | C=C[C@]1(C)C[C@@H](OC(=O)CSc2nnc(NC(=O)CN(CC)CC)s2)[C@]2(C)[C@H](C)CC[C@]3(CCC(=O)[C@H]32)[C@@H](C)[C@@H]1O | 8 (≈ 13.2 µM) | 4 (≈ 6.59 µM) | 8 (≈ 13.2 µM) | 64 (≈ 105 µM) | 12.3 | 11 | 12.8 | 11.5 | 10.2 | 9.13 | 12.7 | 10.4
12 | C=C[C@]1(C)C[C@@H](OC(=O)CSc2nnc(NC(=O)CN3CCCC3)s2)[C@]2(C)[C@H](C)CC[C@]3(CCC(=O)[C@H]32)[C@@H](C)[C@@H]1O | 4 (≈ 6.61 µM) | 4 (≈ 6.61 µM) | 2 (≈ 3.31 µM) | 32 (≈ 52.9 µM) | 13.2 | 13.1 | 12.8 | 10.5 | 11.1 | 9.86 | 13.8 | 12.8
